Data published in ChEMBL document CHEMBL4732027, “Pyridazinone derivatives as potential anti-inflammatory agents: synthesis and biological evaluation as PDE4 inhibitors” (RSC Med Chem, 2021).
Activity calls are given as the source filed them. The rule behind the calls is not given here.

Legend:
[1] = target: T1, 3',5'-cyclic-AMP phosphodiesterase 4B (Homo sapiens, UniProt Q07343); assay: Inhibition of recombinant human PDE-4B expressed in Escherichia coli at 20 uM using cAMP as substrate incubated for 60 mins by PDE4 assay kit method relative to control
Outline: (§1)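 Human recombinant PDE4 expressed in E. coli, incubated with cAMP and 5'-nucleotidase in 10 mM Tris-HCl pH 7.4 at 30 °C for 60 min. Released phosphate detected colorimetrically after 30 min colour development. IC50 from five concentrations by nonlinear regression; mean of two or three independent runs, each in triplicate.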

[2] = target: T1, 3',5'-cyclic-AMP phosphodiesterase 4B; assay: Inhibition of recombinant human PDE-4B expressed in Escherichia coli using cAMP as substrate incubated for 60 mins by PDE4 assay kit method; outline: as §1
[3] = Lipophilicity, logP of compound; format: physicochemical; conditions: octanol/water
Outline: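 LogP calculated with software, not measured.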

Macrophage [4] = assay: Antiinflammatory activity against human PBMC derived primary macrophages assessed as reduction in LPS-induced cell morphology changes at 50 uM incubated for 24 hrs by scanning electron microscopic analysis; format: functional, cell-based
Outline: (§2)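 Human PBMCs isolated from EDTA blood (red cells lysed by hypotonic shock), grown on coverslips in RPMI 1640 + 10% heat-inactivated FBS with 25 ng/mL M-CSF for 24 h at 37 °C, 5% CO2. Non-adherent cells removed, then 24 h stimulation with LPS 10 ng/mL in 0.5% DMSO ± compound. Cells fixed in 2.5% glutaraldehyde, dehydrated in ethanol, dried with HMDS, gold-palladium coated, imaged by FE-SEM at 2 kV.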

Macrophage [5] = assay: Cytotoxicity against human PBMC derived primary macrophages assessed as reduction in cell viability at 5 to 50 uM incubated for 24 hrs by LDH assay; format: cell-based; conditions: dose 5-50 µM
Outline: (§3)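 Cell death in human PBMC-derived macrophages (M-CSF 25 ng/mL, 24 h) after 24 h LPS (10 ng/mL, 0.5% DMSO) plus compound at 5–50 µM. LDH activity measured in supernatant with a commercial kit, absorbance at 492 nm corrected at 700 nm. Eight donors.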

Macrophage [6] = assay: Antiinflammatory activity against human PBMC derived primary macrophages assessed as reduction in LPS-induced IL-8 level at 20 uM incubated for 24 hrs by ELISA relative to control; format: functional
Outline: (§4)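 Macrophages from human blood PBMCs, differentiated 24 h with 25 ng/mL M-CSF, non-adherent cells removed. Stimulated 24 h with 10 ng/mL E. coli LPS in 0.5% DMSO, with compound at 5–50 µM. Supernatant cytokines measured by sandwich ELISA against a recombinant standard curve. Detection limits: IL-1β 3.9, IL-6 and TNF-α 7.8, IL-8 15.7 pg/mL. Cells from 8 donors; Kruskal–Wallis then Wilcoxon–Mann–Whitney tests.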

Macrophage [7] = assay: Antiinflammatory activity against human PBMC derived primary macrophages assessed as reduction in LPS-induced IL-8 level at 50 uM incubated for 24 hrs by ELISA relative to control; format: functional; outline: as §4
Macrophage [8] = assay: Antiinflammatory activity against human PBMC derived primary macrophages assessed as reduction in LPS-induced IL-1beta level at 20 uM incubated for 24 hrs by ELISA relative to control; format: functional; outline: as §4
Macrophage [9] = assay: Antiinflammatory activity against human PBMC derived primary macrophages assessed as reduction in LPS-induced IL-1beta level at 50 uM incubated for 24 hrs by ELISA relative to control; format: functional; outline: as §4
Macrophage [10] = assay: Antiinflammatory activity against human PBMC derived primary macrophages assessed as reduction in LPS-induced TNF-alpha level at 50 uM incubated for 24 hrs by ELISA relative to control; format: functional; outline: as §4
Macrophage [11] = assay: Antiinflammatory activity against human PBMC derived primary macrophages assessed as reduction in LPS-induced TNF-alpha level at 5 uM incubated for 24 hrs by ELISA relative to control; format: functional; outline: as §4
Macrophage [12] = assay: Antiinflammatory activity against human PBMC derived primary macrophages assessed as reduction in LPS-induced IL-6 level at 50 uM incubated for 24 hrs by ELISA relative to control; format: functional; outline: as §4
Macrophage [13] = assay: Antiinflammatory activity against human PBMC derived primary macrophages assessed as reduction in LPS-induced IL-6 level at 20 uM incubated for 24 hrs by ELISA relative to control; format: functional; outline: as §4
Macrophage [14] = assay: Antiinflammatory activity against human PBMC derived primary macrophages assessed as reduction in LPS-induced IL-6 level at 10 uM incubated for 24 hrs by ELISA relative to control; format: functional; outline: as §4
Macrophage [15] = assay: Antiinflammatory activity against human PBMC derived primary macrophages assessed as reduction in LPS-induced IL-6 level at 5 uM incubated for 24 hrs by ELISA relative to control; format: functional; outline: as §4
Mus musculus [16] = assay: Antiinflammatory activity in BALB/cJRj mouse air pouch model assessed as decrease in LPS-stimulated monocyte recruitment in air pouch at 200 uM, sc measured after 6 hrs by flow cytometry analysis relative to control; format: functional
Outline: (§5)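 Seven-week-old BALB/cJRj mice. Dorsal subcutaneous air pouch made under isoflurane with 3 mL filtered air on day 0, refilled day 3. On day 7, 2 mL LPS (10 ng/mL) in 0.5% DMSO with compound at 2, 20 or 200 µM injected into the pouch; controls got 0.5% DMSO in saline. After 6 h, exudate collected by lavage with 2 mL 5 mM PBS-EDTA. Cells counted and stained for Ly6G and F4/80, then analysed by flow cytometry. Eight to 17 animals per group.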

Mus musculus [17] = assay: Antiinflammatory activity in BALB/cJRj mouse air pouch model assessed as decrease in LPS-stimulated macrophage recruitment in air pouch at 2 to 20 uM, sc measured after 6 hrs by flow cytometry analysis; format: functional, organism-based; conditions: dose 2-20 µM; outline: as §5
Mus musculus [18] = assay: Antiinflammatory activity in BALB/cJRj mouse air pouch model assessed as decrease in LPS-stimulated monocyte recruitment in air pouch at 2 to 20 uM, sc measured after 6 hrs by flow cytometry analysis; format: functional, organism-based; conditions: dose 2-20 µM; outline: as §5
Mus musculus [19] = assay: Antiinflammatory activity in BALB/cJRj mouse air pouch model assessed as decrease in LPS-stimulated monocyte recruitment in air pouch at 2 uM, sc measured after 6 hrs by flow cytometry analysis; format: functional, organism-based; outline: as §5
Mus musculus [20] = assay: Antiinflammatory activity in BALB/cJRj mouse air pouch model assessed as decrease in LPS-stimulated monocyte recruitment in air pouch at 20 uM, sc measured after 6 hrs by flow cytometry analysis (reference value: 1.9); format: functional; outline: as §5
Macrophage [21] = assay: Antiinflammatory activity against LPS-treated human PBMC derived primary macrophages assessed as increase in flattened cell morphology at 10 uM incubated for 24 hrs by scanning electron microscopic analysis; format: functional, cell-based; outline: as §2
Macrophage [22] = assay: Antiinflammatory activity against human PBMC derived primary macrophages assessed as reduction in LPS-induced vesicle number at 10 uM incubated for 24 hrs by scanning electron microscopic analysis; format: functional, cell-based; outline: as §2
Macrophage [23] = assay: Antiinflammatory activity against LPS-treated human PBMC derived primary macrophages assessed as intricate cytoplasm at 10 uM incubated for 24 hrs by scanning electron microscopic analysis; format: functional, cell-based; outline: as §2
Macrophage [24] = assay: Antiinflammatory activity against LPS-induced human PBMC derived primary macrophages assessed as increase in cell size at 10 uM incubated for 24 hrs by scanning electron microscopic analysis; format: functional, cell-based; outline: as §2
Macrophage [25] = assay: Cytotoxicity against human PBMC derived primary macrophages assessed as reduction in cell viability at 10 uM incubated for 24 hrs by LDH assay; format: cell-based; outline: as §3
Macrophage [26] = assay: Antiinflammatory activity against human PBMC derived primary macrophages assessed as reduction in LPS-induced IL-8 level at 10 uM incubated for 24 hrs by ELISA relative to control; format: functional; outline: as §4
Mus musculus [27] = assay: Antiinflammatory activity in BALB/cJRj mouse air pouch model assessed as decrease in LPS-stimulated monocyte recruitment in air pouch at 200 uM, sc measured after 6 hrs by flow cytometry analysis (reference value: 1.9); format: functional; outline: as §5
Mus musculus [28] = assay: Antiinflammatory activity in BALB/cJRj mouse air pouch model assessed as decrease in LPS-stimulated macrophage recruitment in air pouch at 2 to 200 uM, sc measured after 6 hrs by flow cytometry analysis; format: functional, organism-based; conditions: dose 2-200 µM; outline: as §5

T1 sequence (Q07343 whole entry): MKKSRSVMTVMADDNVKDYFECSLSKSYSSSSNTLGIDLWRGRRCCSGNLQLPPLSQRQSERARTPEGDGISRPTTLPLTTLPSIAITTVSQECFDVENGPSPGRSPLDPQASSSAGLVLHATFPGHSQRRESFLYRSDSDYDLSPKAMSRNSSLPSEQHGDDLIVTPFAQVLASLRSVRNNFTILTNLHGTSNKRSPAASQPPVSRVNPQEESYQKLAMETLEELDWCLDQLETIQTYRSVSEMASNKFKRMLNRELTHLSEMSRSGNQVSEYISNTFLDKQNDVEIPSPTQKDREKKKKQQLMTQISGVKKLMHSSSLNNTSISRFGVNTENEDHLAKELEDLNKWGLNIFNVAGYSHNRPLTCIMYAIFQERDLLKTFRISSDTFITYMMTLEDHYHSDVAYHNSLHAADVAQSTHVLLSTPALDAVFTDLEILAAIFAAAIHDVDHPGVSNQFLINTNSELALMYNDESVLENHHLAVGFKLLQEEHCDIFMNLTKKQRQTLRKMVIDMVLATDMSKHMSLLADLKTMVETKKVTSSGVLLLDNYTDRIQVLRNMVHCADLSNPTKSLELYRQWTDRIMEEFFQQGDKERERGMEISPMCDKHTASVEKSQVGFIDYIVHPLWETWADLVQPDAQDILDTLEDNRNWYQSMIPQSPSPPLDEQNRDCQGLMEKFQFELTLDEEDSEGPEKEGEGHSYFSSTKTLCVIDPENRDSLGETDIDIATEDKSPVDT

SMILES	inhibition [1] [%]	other results
COc1ccc2[nH]cc(-c3cc(C)n[nH]c3=O)c2c1	63.9	IC50 [2]: 251 nM; logP [3]: 0.43; Activity (Macrophage [4]): Active; Activity (Macrophage [5]): Non-Toxic; inhibition at 20 µM (Macrophage [6]): 16%; inhibition at 50 µM (Macrophage [7]): 25%; inhibition at 20 µM (Macrophage [8]): 58%; inhibition at 50 µM (Macrophage [9]): 54%; inhibition at 50 µM (Macrophage [10]): 47%; inhibition at 5 µM (Macrophage [11]): 43%; inhibition at 50 µM (Macrophage [12]): 21%; inhibition at 20 µM (Macrophage [13]): 28%; inhibition at 10 µM (Macrophage [14]): 23%; inhibition at 5 µM (Macrophage [15]): 16%; inhibition in vivo at 200 µM (Mus musculus [16]): 69%; inhibition (Mus musculus [17]): Active; inhibition (Mus musculus [18]): Active
Cc1cc(-c2c[nH]c3ccccc23)c(=O)n(Cc2ccccc2)n1	30.1	
Cc1cc(-c2c[nH]c3ccccc23)c(=O)n(C)n1	15.3	
CC1=NNC(=O)C(c2c[nH]c3ccc([N+](=O)[O-])cc23)C1 (stereo not given)	19.5	
CC1=NN(C)C(=O)C(c2c[nH]c3ccccc23)C1 (stereo not given)	8.7	
Cc1cc(-c2c[nH]c3ccc(F)cc23)c(=O)n(Cc2ccccc2)n1	17.6	
CC1=NN(Cc2ccccc2)C(=O)C(c2c[nH]c3ccc(I)cc23)C1 (stereo not given)	4.5	
Cc1cc(-c2c[nH]c3ccc(I)cc23)c(=O)n(Cc2ccccc2)n1	8.9	
COc1ccc2[nH]cc(-c3cc(C)nn(Cc4ccccc4)c3=O)c2c1	49.1	
COc1ccc2[nH]cc(C3CC(C)=NN(Cc4ccccc4)C3=O)c2c1 (stereo not given)	28.9	
CC1=NN(Cc2ccccc2)C(=O)C(c2c[nH]c3ccc(F)cc23)C1 (stereo not given)	9.4	
CC1=NNC(=O)C(c2c[nH]c3ccc(Br)cc23)C1 (stereo not given)	9.8	
Cc1cc(-c2c[nH]c3ccc(I)cc23)c(=O)[nH]n1	5.9	
O=C(Nc1c(Cl)cncc1Cl)c1ccc(OC(F)F)c(OCC2CC2)c1 [ROFLUMILAST]	74.6	inhibition (Mus musculus [19]): inactive; fold change (FC) (Mus musculus [20]): 3.5; Activity (Macrophage [21]): Active; Activity (Macrophage [22]): Active; Activity (Macrophage [23]): Active; Activity (Macrophage [24]): Active; Activity (Macrophage [25]): Non-Toxic; inhibition at 10 µM (Macrophage [26]): 10%; fold change (FC) (Mus musculus [27]): 2; inhibition (Mus musculus [28]): inactive
Cc1cc(-c2c[nH]c3ccc([N+](=O)[O-])cc23)c(=O)[nH]n1	26.8	
CC1=NNC(=O)C(c2c[nH]c3ccc(I)cc23)C1 (stereo not given)	2.2	
COc1ccc2[nH]cc(C3CC(C)=NN(C)C3=O)c2c1 (stereo not given)	13.4	
CC1=NN(Cc2ccccc2)C(=O)C(c2c[nH]c3ccccc23)C1 (stereo not given)	17.7	
CC1=NN(Cc2ccccc2)C(=O)C(c2c[nH]c3ccc(Br)cc23)C1 (stereo not given)	8.7	
CC(C)Cn1c(=O)n(C)c(=O)c2nc[nH]c21	38	
Cc1cc(-c2c[nH]c3ccccc23)c(=O)[nH]n1	45.6	
COc1ccc2[nH]cc(-c3cc(C)nn(C)c3=O)c2c1	21.8	
COc1ccc2[nH]cc(C3CC(C)=NNC3=O)c2c1 (stereo not given)	37.5	
CC1=NNC(=O)C(c2c[nH]c3ccc(F)cc23)C1 (stereo not given)	12.8	
Cc1cc(-c2c[nH]c3ccc(F)cc23)c(=O)[nH]n1	23.6	
Cc1cc(-c2c[nH]c3ccc(Br)cc23)c(=O)[nH]n1	16.8	
CC1=NNC(=O)C(c2c[nH]c3ccccc23)C1 (stereo not given)	32.3	
Cc1cc(-c2c[nH]c3ccc(Br)cc23)c(=O)n(Cc2ccccc2)n1	14.2	
